Bioassay records (PubChem BioAssay)
In the library only some 2.5% were active in any assay of this set; here they are far more common.
HTRA1 inhibitor: inhibitors of human serine peptidase HTRA1; Q92743; recombinant HTRA1, FP-rhodamine activity-based probe, fluorescence polarization; inhibition, % at 5.96 µM; actives 0.5% (n = 340,000); in the data active = inhibition above about 36%;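 note: 0% = enzyme with DMSO and 100% = wells lacking enzyme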
Target sequence (Q92743 whole entry, looked up): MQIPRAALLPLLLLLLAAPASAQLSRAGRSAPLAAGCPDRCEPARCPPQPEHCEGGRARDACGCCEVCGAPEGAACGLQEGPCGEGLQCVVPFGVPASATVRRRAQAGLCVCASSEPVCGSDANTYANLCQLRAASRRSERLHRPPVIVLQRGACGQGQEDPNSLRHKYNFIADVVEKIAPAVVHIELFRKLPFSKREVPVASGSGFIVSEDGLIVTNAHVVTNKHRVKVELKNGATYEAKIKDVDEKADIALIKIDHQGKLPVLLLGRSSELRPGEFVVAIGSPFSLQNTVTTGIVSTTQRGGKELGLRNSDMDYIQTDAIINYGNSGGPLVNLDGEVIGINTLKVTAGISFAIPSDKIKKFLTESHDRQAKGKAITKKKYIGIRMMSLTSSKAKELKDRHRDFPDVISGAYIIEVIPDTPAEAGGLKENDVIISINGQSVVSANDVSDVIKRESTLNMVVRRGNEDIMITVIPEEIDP
mABHD4 FP: inhibitors of mouse ABHD4. Q8VD66. purified mABHD4, FP-Rh probe fluorescence polarization. inhibition, % at 8.92 µM. actives 0.54% (n = 370,000);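 active = inhibition exceeding the mean over every tested compound plus 3 SD, cut at about 30% in these data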;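 note: 0% = plate median of compound wells and 100% = S159A mutant with DMSO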
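Test system: mABHD4 protein | Buffer or medium: HEPES pH 7.0 buffer, 150 mM NaCl, 0.01% Pluronic F-127 | Probe or stimulus: FP-Rh fluorescent activity-based probe, added after compound pre-incubation | Timing: Pre-incubation 45 min, probe exposure 60 min, at 25 °C | Technique: Fluorescence polarization, excitation 525 nm, emission 598 nm, BODIPY TMR filters | Repeats: Single well per compound (singlicate)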
TCR-CD3 inh: blocks the human TCR-CD3 interaction; actives 0.37% (n = 360,000); inhibition, % at 9.4 µM; TAMRA-labeled TCR probe fluorescence, biochemical; in the data active = inhibition above about 19%;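 note: recombinant mutant TCR 2C K166C tagged with TAMRA read by polarization; 0% = receptor in buffer alone and 100% = receptor with positive control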
rCAG binder: molecules binding r(CAG) RNA repeats | r(CAG) RNA repeat, TO-PRO-1 dye displacement fluorescence | inhibition, % at 3 µM | actives 1.3% (n = 370,000);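 active = inhibition above the plate cutoff, the mean of all test compounds on that plate plus 3 SD, cut at about 35% in these data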;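 note: 0% = DMSO alone and 100% = 100 µM mitoxantrone as full dye displacement; higher means more dye released from RNA so lower well fluorescence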
SIAE inh: blocks human sialic acid acetylesterase; SIAE FP-Rh probe binding, fluorescence polarization; actives 0.69% (n = 370,000); Q9HAT2; inhibition, % at 9.66 µM;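 active = inhibition above a cutoff: mean of compounds within the control limits plus 3 SD of those, cut at about 17% in these data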;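 note: 0% = plate median of compound wells and 100% = probe without SIAE protein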
rCAG bind conf: r(CAG) RNA repeat binding, confirmation | inhibition, % at 3 µM | shares compounds with rCAG binder | TO-PRO-1 dye displacement fluorescence | actives 70% (n = 4,300);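 active = inhibition above a per-plate cutoff, the mean inhibition of sample wells plus 3 SD, cut at about 35% in these data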;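 note: loss of TO-PRO-1 fluorescence as compound displaces dye from 1x1 AA loop RNA; 0% = DMSO only wells and 100% = 100 µM mitoxantrone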
DNA CAG counter: DNA CAG dye complex inhibition counter-screen. actives 94% (n = 4,300). shares compounds with rCAG binder. inhibition, % at 3 µM. d(CAG) DNA oligo TO-PRO-1 dye displacement, fluorescence;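 active = inhibition above its plate's cutoff, the mean test-well inhibition plus 3 SD, cut at about 4.8% in these data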;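 note: 0% = DNA dye mix with DMSO and 100% = 100 µM mitoxantrone; hits displace the dye from DNA and so lower well fluorescence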
Numbers without * were called inactive.

How did COC(=O)c1cc(=O)n(Cc2ccc(OC)c(OC)c2)c(=Nc2ccc(F)cc2)s1 do in these assays?
HTRA1 inhibitor: 0; mABHD4 FP: -2; TCR-CD3 inh: 1; rCAG binder: 1; SIAE inh: -2

What do the screens show for `COc1ccc(/C=C2/SC(=S)N(Cc3ccccc3)C2=O)cc1O`?
HTRA1 inhibitor: -8; mABHD4 FP: -9; TCR-CD3 inh: -11; rCAG binder: 44*; SIAE inh: 1; rCAG bind conf: 26; DNA CAG counter: 14*

How did CCOC(=O)/C(=C/c1ccc(OC)cc1)NC(=O)c1ccco1 do in these assays?
HTRA1 inhibitor: 2; mABHD4 FP: 10; TCR-CD3 inh: -1; rCAG binder: -2; SIAE inh: -2

What do the screens show for `Cc1ccc(S(=O)(=O)Nc2ccccc2-c2ccccc2NS(=O)(=O)c2ccc(C)cc2)cc1`?
HTRA1 inhibitor: -66; mABHD4 FP: -20; TCR-CD3 inh: -7; rCAG binder: 74*; SIAE inh: -10; rCAG bind conf: 89*; DNA CAG counter: 59*

How did COc1ccc(/C=C2\SC(=S)N(NS(=O)(=O)c3ccc(C)cc3)C2=O)c(OC)c1 do in these assays?
HTRA1 inhibitor: -64; mABHD4 FP: -4; TCR-CD3 inh: 9; rCAG binder: 87*; SIAE inh: -15; rCAG bind conf: 85*; DNA CAG counter: 58*

How did COCCN(CCOC)Cc1c(O)ccc2c1O/C(=C\c1ccc(C)o1)C2=O do in these assays?
HTRA1 inhibitor: 4; mABHD4 FP: 15; TCR-CD3 inh: 6; rCAG binder: 36*; SIAE inh: 8; rCAG bind conf: 0; DNA CAG counter: -1

Results for CC(=O)Nc1ccc(S(=O)(=O)N2CCN(S(=O)(=O)c3ccc(NC(C)=O)cc3)CC2)cc1 ?
HTRA1 inhibitor: 2; mABHD4 FP: 3; TCR-CD3 inh: -6; rCAG binder: 0; SIAE inh: 0

What do the screens show for `O=C(COc1ccc(Cl)cc1Cl)Nc1ccc(C(=O)Nc2ccccc2C(=O)O)cc1`?
HTRA1 inhibitor: -27; mABHD4 FP: -27; TCR-CD3 inh: 7; rCAG binder: 50*; SIAE inh: -28; rCAG bind conf: 86*; DNA CAG counter: 74*

Results for O=S(=O)(N/N=C\c1cn(-c2ccccc2)nc1-c1ccccc1)c1ccccc1 ?
HTRA1 inhibitor: -24; mABHD4 FP: -35; TCR-CD3 inh: 9; rCAG binder: 35*; SIAE inh: -10; rCAG bind conf: 44*; DNA CAG counter: 13*

How did O=C(Cc1csc(NC(=O)Nc2cccc(Cl)c2)n1)NC1CCCC1 do in these assays?
HTRA1 inhibitor: -21; mABHD4 FP: -10; TCR-CD3 inh: -2; rCAG binder: 44*; SIAE inh: -4; rCAG bind conf: 18; DNA CAG counter: 14*

How did O=C(O)c1ccc2c(c1)S(=O)(=O)c1cc(N3CCN(c4cnccn4)CC3)ccc1C2=O do in these assays?
HTRA1 inhibitor: -3; mABHD4 FP: 9; TCR-CD3 inh: 5; rCAG binder: 35*; SIAE inh: -10; rCAG bind conf: 46*; DNA CAG counter: 14*

Results for O=C(NCC1(N2CCCCC2)CCCCC1)c1ccc(NS(=O)(=O)c2ccccc2)cc1 ?
HTRA1 inhibitor: 1; mABHD4 FP: -4; TCR-CD3 inh: 7; rCAG binder: -5; SIAE inh: -1

Results for O=C(c1cccnc1)n1nc(NCc2ccccc2)nc1NCc1ccccc1 ?
HTRA1 inhibitor: -12; mABHD4 FP: -8; TCR-CD3 inh: -6; rCAG binder: -7; SIAE inh: 3

What do the screens show for `CN(c1ccccc1)S(=O)(=O)c1ccc(C(=O)Nc2nnc(-c3ccco3)o2)cc1`?
HTRA1 inhibitor: -9; mABHD4 FP: -5; TCR-CD3 inh: 3; rCAG binder: 42*; SIAE inh: -5; rCAG bind conf: 36*; DNA CAG counter: 13*

What do the screens show for `O=C1/C(=C\c2ccco2)NC(=S)N1c1ccccc1`?
HTRA1 inhibitor: 31; mABHD4 FP: 15; TCR-CD3 inh: 2; rCAG binder: 40*; SIAE inh: 11; rCAG bind conf: 38*; DNA CAG counter: 17*

What do the screens show for `COc1cccc(/C=C2\SC(=S)NC2=O)c1OS(=O)(=O)c1ccc(NC(C)=O)cc1`?
HTRA1 inhibitor: -25; mABHD4 FP: -2; TCR-CD3 inh: 3; rCAG binder: 69*; SIAE inh: -25; rCAG bind conf: 32; DNA CAG counter: 9.3*

What do the screens show for `CCOCCCNC(=S)Nc1ccc2nc3n(c(=O)c2c1)CCCCC3`?
HTRA1 inhibitor: 2; mABHD4 FP: 0; TCR-CD3 inh: 1; rCAG binder: -5; SIAE inh: 8

What do the screens show for `COC(=O)N/N=C\c1cccc(OC(=O)c2cccs2)c1`?
mABHD4 FP: 1; TCR-CD3 inh: -3; rCAG binder: -4; SIAE inh: -3

What do the screens show for `O=C(COc1ccccc1/C=C\c1[nH]c(=O)[nH]c(=O)c1[N+](=O)[O-])Nc1ccccc1`?
HTRA1 inhibitor: -6; mABHD4 FP: -15; TCR-CD3 inh: 0; rCAG binder: 68*; SIAE inh: -15; rCAG bind conf: 43*; DNA CAG counter: 14*

Results for Cc1cc(O)c2c(c1)C(=O)c1cccc(O)c1C2=O ?
mABHD4 FP: 13; TCR-CD3 inh: -1; rCAG binder: -6; SIAE inh: 2

What do the screens show for `COCCSc1nnc(NS(=O)(=O)c2ccccc2)s1`?
HTRA1 inhibitor: -3; mABHD4 FP: 0; TCR-CD3 inh: 5; rCAG binder: 5; SIAE inh: -4

What do the screens show for `Cc1cc(C)c(S(=O)(=O)Nc2ccc(N(C)C)cc2)c(C)c1-n1cnnn1`?
HTRA1 inhibitor: -4; mABHD4 FP: 6; TCR-CD3 inh: 1; rCAG binder: 6; SIAE inh: -1

Results for O=C(NCCCn1cccn1)c1cc(COc2ccc(F)cc2Cl)on1 ?
HTRA1 inhibitor: 3; mABHD4 FP: -2; TCR-CD3 inh: -4; rCAG binder: -3; SIAE inh: -2

How did S=c1[nH]nc(-c2cc(-c3ccccc3)n[nH]2)n1/N=C/c1ccc(Br)s1 do in these assays?
HTRA1 inhibitor: -10; mABHD4 FP: -3; TCR-CD3 inh: -1; rCAG binder: 71*; SIAE inh: -20; rCAG bind conf: 79*; DNA CAG counter: 46*

How did COCCn1c(SCCN2CCOCC2)nc2c1c(=O)[nH]c(=O)n2C do in these assays?
HTRA1 inhibitor: 7; mABHD4 FP: 12; TCR-CD3 inh: 5; rCAG binder: 1; SIAE inh: 3

What do the screens show for `Cc1cnc(C(=O)OCC(=O)Nc2oc(-c3ccccc3)c(-c3ccccc3)c2C#N)cn1`?
HTRA1 inhibitor: 7; mABHD4 FP: -14; TCR-CD3 inh: 2; rCAG binder: 46*; SIAE inh: 1; rCAG bind conf: 51*; DNA CAG counter: 14*
